Measurements taken from ChEMBL document CHEMBL4196179, “Synthesis and Pharmacological Evaluation of Noscapine-Inspired 5-Substituted Tetrahydroisoquinolines as Cytotoxic Agents” (J Med Chem, 2018).
pEC50, pIC50: −log10 of the molar value. Activity calls are given as the source filed them. No cut-off for these calls is given here.

What was measured:
MCF7 [1] = test: Cell cycle arrest in human MCF7 cells assessed as increase in accumulation at G2/M phase at 10 uM after 18 hrs by Hoechst 33342 staining based FACS analysis relative to control; type: functional
Procedure, shortened: (§1)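 Cells seeded 48 h beforehand, treated 18 h with test compounds at 10 µM or vincristine at 100 nM, then trypsinised and stained with Hoechst 33342 for 60 min; FACS read at 450 nm; % G2/M increase calculated relative to 0.1% DMSO vehicle; mean ± SEM of three independent experiments.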

PANC-1 [2] = test: Cell cycle arrest in human PANC1 cells assessed as increase in accumulation at G2/M phase at 10 uM after 18 hrs by Hoechst 33342 staining based FACS analysis relative to control; type: functional; procedure, shortened: as §1
Sus scrofa [3] = species: Sus scrofa; test: Stabilization of pig tubulin assessed as Vmax of tubulin polymerization at 10 uM after 60 mins turbidimetric analysis (reference value: 27 +/- 2 milliOD/min)
[4] = Binding affinity to recombinant P-gp cys-less mutant (unknown origin) in proteoliposomes assessed as increase in ATP hydrolysis rate after 40 mins by colorimetric assay; set-up: species or system Homo sapiens
Procedure, shortened: (§2)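 P-gp expressed in High-Five insect cells via recombinant baculovirus, IMAC-purified and reconstituted into proteoliposomes; 0.1-0.5 µg incubated with 2 mM ATP and drug at 10^-9 to 10^-4 M for 40 min at 37 °C; liberated Pi measured colorimetrically; EC50 and extent of stimulation from dose-response fit against drug-free basal activity.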

PANC-1 [5] = test: Cell cycle arrest in human PANC1 cells assessed as accumulation at G1 phase at 10 uM after 18 hrs by Hoechst 33342 staining based FACS analysis (reference value: 70.7%); type: functional
PANC-1 [6] = test: Cell cycle arrest in human PANC1 cells assessed as accumulation at S phase at 10 uM after 18 hrs by Hoechst 33342 staining based FACS analysis (reference value: 11.1%); type: functional
PANC-1 [7] = test: Cell cycle arrest in human PANC1 cells assessed as accumulation at G2/M phase at 10 uM after 18 hrs by Hoechst 33342 staining based FACS analysis (reference value: 13.7%); type: functional
Sus scrofa [8] = species: Sus scrofa; test: Inhibition of pig tubulin polymerization assessed as Vmax of tubulin polymerization at 10 uM after 60 mins turbidimetric analysis (reference value: 27 +/- 2 milliOD/min)
[9] = Cytotoxicity against human Renal 1983 cells; type: functional, cell-based
MCF7 [10] = test: Antiproliferative activity against human MCF7 cells after 6 days by MTT assay; type: functional, cell-based; details: MCF7, 144 h
Procedure, shortened: (§3)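 Cells seeded overnight at 1500/well, then exposed to a range of concentrations for 6 d; viability by MTT (570 nm, background-subtracted, normalised to untreated control = 100%); EC50 from sigmoidal dose-response fit by non-linear least squares; mean ± SEM of at least 8 independent observations. MCF-7 in MEMα + 10% FBS; NCI/AdrRES in DMEM + 10% FCS with periodic 3 µM doxorubicin selection.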

NCI/ADR-RES [11] = test: Antiproliferative activity against human NCI/ADR-RES cells after 6 days by MTT assay; type: functional, cell-based; details: 144 h; procedure, shortened: as §3
MCF7 [12] = test: Effect on calcein-AM accumulation in human wild type MCF7 cells at 1 uM by fluorescence assay; type: functional, cell-based
Procedure, shortened: (§4)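 Cells seeded at 2 × 10^3/well and grown 2 d, washed and placed in HBSS; test compound added at 2X in HBSS with DMSO ≤1% final, then calcein-AM at 1 µM final; intracellular fluorescence followed over time, rate taken as slope from linear regression.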

[13] = Absolute oral bioavailability in human at 150 mg; type: ADME, organism-based; details: in vivo
NCI/ADR-RES [14] = test: Inhibition of P-gp in human NCI/ADR-RES cells assessed as rate of calcein-AM accumulation at 1 uM by fluorescence assay; type: cell-based; procedure, shortened: as §4
Homo sapiens [15] = species: Homo sapiens; test: Ratio of nicardipine activity to test compound activity for inhibition of P-gp in human NCI/ADR-RES cells assessed as rate of calcein-AM accumulation; type: cell-based
Procedure, shortened: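 Rate of calcein accumulation in NCI/AdrRES cells (1 µM calcein-AM in HBSS, fluorescence versus time, slope by linear regression) with the P-gp modulator nicardipine, compared to the rate with test compound.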

Homo sapiens [16] = species: Homo sapiens; test: Binding affinity to recombinant P-gp cys-less mutant (unknown origin) in proteoliposomes assessed as increase in ATP hydrolysis rate at 10^-9 to 10^-4 M after 40 mins by colorimetric assay relative to basal control; procedure, shortened: as §2
HeLa = test: Cytotoxicity against human HeLa cells; type: functional, cell-based
MCF7 [17] = test: Cytotoxicity against human MCF7 cells; type: functional, cell-based
[18] = Terminal half life in human; type: ADME, organism-based; details: in vivo, read-out: beta t1/2 (converted)

SMILES	Activity (MCF7 [1])	Activity (PANC-1 [2])	further results
CCNC(=O)N1CCc2c(Br)c3c(c(OC)c2C1Cc1cccc(OC)c1OC)OCO3 (stereo not drawn)	11%	28%	–
COc1cc(CC2c3c(c(Br)c4c(c3OC)OCO4)CCN2C)cc(OC)c1OC (stereo not drawn)	-8%	-1%	–
CCNC(=O)N1CCc2c(Br)c3c(c(OC)c2C1c1ccc(OC)cc1)OCO3 (stereo not drawn)	18%	21%	–
COc1ccc2c(c1OC)CC1c3c(c(Br)c4c(c3OC)OCO4)CCN1C2 (stereo not drawn)	28%	9%	–
COc1ccc(CC2c3c(c(Br)c4c(c3OC)OCO4)CCN2C)cc1 (stereo not drawn)	180%	226%	–
CC(=O)O[C@H]1C(=O)[C@@]2(C)[C@H]([C@H](OC(=O)c3ccccc3)[C@]3(O)C[C@H](OC(=O)[C@H](O)[C@@H](NC(=O)c4ccccc4)c4ccccc4)C(C)=C1C3(C)C)[C@]1(OC(C)=O)CO[C@@H]1C[C@@H]2O	–	–	Vmax (milli optical density/minute) (Sus scrofa [3]): 76
COc1ccc2c(c1OC)C(=O)O[C@@H]2[C@H]1c2c(cc3c(c2OC)OCO3)CCN1C [NOSCAPINE]	2%	16%	pEC50 [4]: 4.16; Activity (PANC-1 [5]): 69.3%; Activity (PANC-1 [6]): 10.8%; Activity (PANC-1 [7]): 16.1%; Vmax (milli optical density/minute) (Sus scrofa [8]): 20; pIC50 [9]: 4.41; pIC50 (MCF7 [10]): 4.73; pIC50 (NCI/ADR-RES [11]): 4.76; Activity (MCF7 [12]): inactive; bioavailability [13]: 30%; Activity (NCI/ADR-RES [14]): 26.7 RFU/min; Ratio (Homo sapiens [15]): 4; fold change (FC) (Homo sapiens [16]): 17.6; pIC50 (HeLa): 4.60; pIC50 (MCF7 [17]): 4.38; half-life [18]: 4.5 h
CCNC(=O)N1CCc2c(Br)c3c(c(OC)c2C1c1cccc(OC)c1OC)OCO3 (stereo not drawn)	19%	14%	–
COc1cc(C2c3c(c(Br)c4c(c3OC)OCO4)CCN2C)cc(OC)c1OC (stereo not drawn)	48%	12%	–
COc1cccc(CC2c3c(c(Br)c4c(c3OC)OCO4)CCN2C)c1OC (stereo not drawn)	32%	8%	–
COc1ccc(C2c3c(c(Br)c4c(c3OC)OCO4)CCN2C)cc1 (stereo not drawn)	23%	26%	–
COc1ccc(C2c3c(c(Br)c4c(c3OC)OCO4)CCN2C)cc1OC (stereo not drawn)	20%	8%	–
COc1cccc(C2c3c(c(Br)c4c(c3OC)OCO4)CCN2C)c1OC (stereo not drawn)	29%	16%	–
CCNC(=O)N1CCc2c(Br)c3c(c(OC)c2C1c1ccccc1)OCO3 (stereo not drawn)	6%	-2%	–
